We go through 12 compounds from ChEMBL document CHEMBL4000240, “Escape from adamantane: Scaffold optimization of novel P2X7 antagonists featuring complex polycycles” (Bioorg Med Chem Lett, 2017).

The first assay addresses T1, P2X purinoceptor 7 (Homo sapiens, UniProt Q99572).
T1 sequence (Q99572 whole entry): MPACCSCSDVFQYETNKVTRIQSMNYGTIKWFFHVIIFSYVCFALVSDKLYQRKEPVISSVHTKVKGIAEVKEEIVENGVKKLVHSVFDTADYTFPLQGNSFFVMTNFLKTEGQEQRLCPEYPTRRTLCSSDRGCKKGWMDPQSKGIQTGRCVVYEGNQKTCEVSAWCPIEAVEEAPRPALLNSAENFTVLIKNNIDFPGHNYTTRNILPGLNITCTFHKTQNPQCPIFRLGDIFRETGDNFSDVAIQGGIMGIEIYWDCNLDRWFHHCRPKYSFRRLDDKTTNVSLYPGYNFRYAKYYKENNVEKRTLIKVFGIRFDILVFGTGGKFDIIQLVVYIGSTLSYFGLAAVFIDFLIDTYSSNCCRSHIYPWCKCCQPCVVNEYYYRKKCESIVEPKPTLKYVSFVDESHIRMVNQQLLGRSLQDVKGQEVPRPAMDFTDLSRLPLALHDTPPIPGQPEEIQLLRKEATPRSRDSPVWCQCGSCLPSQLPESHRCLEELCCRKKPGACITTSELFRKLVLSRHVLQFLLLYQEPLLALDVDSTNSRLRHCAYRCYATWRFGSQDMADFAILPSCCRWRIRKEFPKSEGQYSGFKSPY
Description: Antagonist activity at human P2X7 receptor expressed in HEK293 cells assessed as inhibition of BzATP-induced ethidium bromide uptake after 2 hrs by fluorescence assay. Type of assay: cell-based. Put shortly:
(§1)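 HEK293 cells stably carrying hP2X7 (pcDNA3.1 plasmid, Lipofectamine transfection) grown in DMEM/10% FBS, 2 mM glutamine, antibiotics, 37 °C, 5% CO2. Cells at 2.5 x 10^6/mL in pH 7.4 HEPES buffer with sucrose or NaCl, given compound plus BzATP, 2 h at 37 °C. Ethidium read at ex 530/em 590 nm as % of BzATP-only uptake. IC50 by nonlinear regression, 3-6 experiments.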
On to `CN([C@@H](Cc1ccc(OS(=O)(=O)c2cccc3cnccc23)cc1)C(=O)N1CCN(c2ccccc2)CC1)S(=O)(=O)c1cccc2cnccc12`, for which the IC50 (usually the midpoint of a concentration-inhibition curve) stood at 96 nM.

For the compound `CC12CC3CC1(C)CC3(C(=O)NNc1ccccc1Cl)C2`, the IC50 amounted to 18 nM.

As to `O=C(NNc1ccccc1Cl)C12C3CCC4C3C3C(CCC31)C42`, the IC50 turned out to be 933 nM.

Consider `O=C(NNc1ccccc1Cl)C12C3C=CC4C3C3C(C=CC31)C42`, for which the IC50 is 96 nM.

With `O=C(NNc1ccc(C(F)(F)F)cc1Cl)C12C3C=CC4C3C3C(C=CC31)C42`, the IC50 was determined as 1560 nM.

Turning to `O=C(NNc1ccccc1C(F)(F)F)C12C3C=CC4C3C3C(C=CC31)C42`, the IC50 was found to be 132 nM.

In the case of `O=C(NNc1ccccc1C(F)(F)F)C12C3CCC4C3C3C(CCC31)C42`, the IC50 turned out to be 366 nM.

The target of another assay is T2, P2X purinoceptor 7 (Homo sapiens) (UniProt Q99572).
T2 sequence (whole entry): T1 sequence (Q99572 whole entry)
The assay is described as follows: Antagonist activity at human P2X7 receptor expressed in HEK293 cells assessed as inhibition of BzATP-induced ethidium bromide uptake at 10 uM after 2 hrs by fluorescence assay relative to control. The format is cell-based. Put shortly: as §1
As to `O=C1C2C3C=CC(C4CC34)C2C(=O)N1Nc1ccccc1F` (configuration not stated), the inhibition (in general, the relative decrease from the control value, in per cent) was less than 20%.

With `O=C(NNc1ccc(C(F)(F)F)cc1)C12C3CCC4C3C3C(CCC31)C42`, the inhibition was less than 20%.

As for `O=C1C2C3C=CC(C4CC34)C2C(=O)N1Nc1ccccc1` (configuration not stated), the inhibition was less than 20%.

As for `O=C1C2C3C=CC(C4CC34)C2C(=O)N1Nc1ccccc1Cl` (configuration not stated), the inhibition is less than 20%.

In the case of `O=C(NNc1ccc(C(F)(F)F)cc1)C12C3C=CC4C3C3C(C=CC31)C42`, the inhibition is less than 20%.
